From ChEMBL document CHEMBL1139207, “Pyrroloacridine alkaloids from Plakortis quasiamphiaster: structures and bioactivity” (J Nat Prod, 2007)
Activity calls are given as the source filed them. The calls are words filed in the database; no cut-off is given here.

Legend:
[1] = system: Saccharomyces cerevisiae; experiment: Inhibition of wild type Saccharomyces cerevisiae by yeast halo assay; type: functional, organism-based
In short: (§1)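 Diploid S. cerevisiae BY4743 (top1∆ or wild type) from overnight culture seeded into YPD-H agar (YPD buffered with 25 mM HEPES, pH 7) and cooled 30 min. DMSO stocks were pin-transferred at 200 nL into the agar. Plates read by absorbance at 544 nm, growth-inhibition halo diameter measured, and top1∆ growth compared with wild type.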

[2] = system: Saccharomyces cerevisiae; experiment: Inhibition of Saccharomyces cerevisiae top1delta by yeast halo assay; type: functional, organism-based; in short: as §1
[3] = Cytotoxicity against human H116 cells by disk diffusion assay; type: cell-based
[4] = Cytotoxicity against human H116 cells by clonogenic assay after 24 hrs; type: cell-based; conditions: h116, 24 h
In short: (§2)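 Clonogenic survival of human colon H-116 cells over a range of concentrations, exposed for 2, 24 or 168 h (168 h being continuous over the 7-day incubation). Value reported as the concentration giving 10% surviving fraction (S10), read from the concentration-response curve.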

[5] = Cytotoxicity against human H116 cells by clonogenic assay after 2 hrs; type: cell-based; conditions: h116, 2 h; in short: as §2
[6] = Cytotoxicity against human H116 cells by clonogenic assay after 168 hrs; type: cell-based; conditions: h116, 168 h; in short: as §2
[7] = system: Saccharomyces cerevisiae; experiment: Inhibition of Saccharomyces cerevisiae top1delta in liquid culture; type: functional
In short: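 Diploid S. cerevisiae BY4743 top1∆ and wild type grown in 100 µL liquid cultures with six 2-fold dilutions of compound alongside DMSO controls. Absorbance at 544 nm read every 30 min. Doubling time computed at each concentration and compared with the DMSO doubling time; LC50 derived.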

[8] = Induction of Top2-mediated catenation of DNA; type: functional

CCC/C=C/CCCCCCCCCC[C@]1(C)OC(=O)[C@@H](CO)[C@@H]1O [AMPHIASTERIN B1]
Activity [1]: inactive
Activity [2]: inactive
Activity [3]: Not Active

CNc1c2c(c3nc4ccccc4c4c3c1N=C4)NCCC2=O [PLAKINIDINE A]
Activity [4]: 1.5 µg/mL
Activity [1]: inactive
Activity [5]: 20 µg/mL
Activity [6]: 150 ng/mL
Activity [2]: inactive
Activity [3]: Active

O=C1CCNC2=C1C(=O)c1[nH]cc3c1c2nc1ccccc13 [PLAKINIDINE E]
Activity [1]: Non-toxic
Activity [2]: Toxic
Activity [3]: Not Active
LC50 [7]: 33 µM

CCC/C=C/CCCCCCCCCCCC[C@]1(C)OC(=O)[C@@H](CO)[C@@H]1O [AMPHIASTERIN B2]
Activity [1]: inactive
Activity [2]: inactive
Activity [3]: Not Active

Cn1ccc2c(c1=O)C(=O)c1nccc3c1c-2nc1ccccc13
Activity [8]: Active
